Measured values reported in ChEMBL document CHEMBL1136891, “1,3-dialkyl-8-N-substituted benzyloxycarbonylamino-9-deazaxanthines as potent adenosine receptor ligands: Design, synthesis, structure-affinity and structure-selectivity relationships” (Bioorg Med Chem, 2009).
In brackets after ≈: the same amount, converted by molar mass.

Legend:
[1] = target: T1, Adenosine receptor A2b (Homo sapiens, UniProt P29275); test: Displacement of [3H]DPCPX from human recombinant adenosine A2B receptor expressed in HEK293 cells by beta scintillation counter; format: cell-based
T1 sequence (P29275 whole entry): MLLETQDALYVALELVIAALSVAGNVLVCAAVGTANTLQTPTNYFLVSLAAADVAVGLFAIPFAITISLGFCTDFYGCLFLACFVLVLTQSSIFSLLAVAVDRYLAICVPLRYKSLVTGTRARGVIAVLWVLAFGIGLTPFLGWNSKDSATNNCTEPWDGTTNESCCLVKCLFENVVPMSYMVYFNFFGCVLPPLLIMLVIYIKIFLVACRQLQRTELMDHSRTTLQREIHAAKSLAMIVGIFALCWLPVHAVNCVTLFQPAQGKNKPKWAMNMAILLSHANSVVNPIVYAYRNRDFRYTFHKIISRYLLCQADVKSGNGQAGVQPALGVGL
Method in brief: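 Competition binding on membranes from transfected HEK-293 cells expressing hA2B, using 35 nM [3H]DPCPX. Non-specific binding was defined with NECA. Incubation was 30 min at 25 °C, followed by filtration and scintillation counting. Ki values are means of two independent experiments in duplicate.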

[2] = target: T2, Adenosine receptor A2a (Homo sapiens, UniProt P29274); test: Displacement of [3H]ZM241385 from human recombinant adenosine A2A receptor expressed in HeLa cells by beta scintillation counter; format: cell-based
[3] = organism: Homo sapiens; test: Selectivity index, ratio of Ki for human recombinant adenosine A2A receptor to Ki for human recombinant adenosine A2B receptor
Method in brief: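 Competition binding on membranes at 25 °C for 30 min, then filtration and beta scintillation counting. hA2A: transfected HeLa cells, 3 nM [3H]ZM241385, non-specific binding with 50 µM NECA. hA2B: transfected HEK-293 cells, 35 nM [3H]DPCPX, non-specific binding with 400 µM NECA. Ki values are means of two independent duplicate experiments. SI = Ki hA2A / Ki hA2B.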

[4] = target: T3, Adenosine receptor A2b (Homo sapiens) (UniProt P29275); test: Displacement of [3H]DPCPX from human recombinant adenosine A2B receptor expressed in HEK293 cells at 1 uM by beta scintillation counter; format: cell-based
T3 sequence (whole entry): T1 sequence (P29275 whole entry)

[5] = target: T2, Adenosine receptor A2a; test: Displacement of [3H]ZM241385 from human recombinant adenosine A2A receptor expressed in HeLa cells at 1 uM by beta scintillation counter
[6] = target: T4, Adenosine receptor A1 (Homo sapiens, UniProt P30542); test: Displacement of [3H]DPCPX from human recombinant adenosine A1 receptor expressed in CHO cells by beta scintillation counter; format: cell-based
T4 sequence (P30542 whole entry): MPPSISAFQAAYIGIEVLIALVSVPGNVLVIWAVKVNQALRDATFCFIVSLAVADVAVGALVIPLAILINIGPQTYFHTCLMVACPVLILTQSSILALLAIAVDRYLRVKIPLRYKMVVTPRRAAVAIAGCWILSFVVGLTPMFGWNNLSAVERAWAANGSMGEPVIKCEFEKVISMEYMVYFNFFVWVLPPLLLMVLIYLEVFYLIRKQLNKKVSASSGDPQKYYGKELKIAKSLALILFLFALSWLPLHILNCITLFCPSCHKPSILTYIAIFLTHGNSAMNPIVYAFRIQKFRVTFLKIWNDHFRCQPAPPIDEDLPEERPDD
Method in brief: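 Membranes from CHO cells expressing hA1, labelled with 2 nM [3H]DPCPX. Non-specific binding was defined with excess (R)-PIA. Incubated 25 °C for 60 min, then filtered and counted. Ki values are means of two independent experiments with duplicate points.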

[7] = target: T5, Adenosine receptor A3 (Homo sapiens, UniProt P0DMS8); test: Displacement of [3H]NECA from human recombinant adenosine A3 receptor expressed in HeLa cells by beta scintillation counter; format: cell-based
T5 sequence (P0DMS8 whole entry): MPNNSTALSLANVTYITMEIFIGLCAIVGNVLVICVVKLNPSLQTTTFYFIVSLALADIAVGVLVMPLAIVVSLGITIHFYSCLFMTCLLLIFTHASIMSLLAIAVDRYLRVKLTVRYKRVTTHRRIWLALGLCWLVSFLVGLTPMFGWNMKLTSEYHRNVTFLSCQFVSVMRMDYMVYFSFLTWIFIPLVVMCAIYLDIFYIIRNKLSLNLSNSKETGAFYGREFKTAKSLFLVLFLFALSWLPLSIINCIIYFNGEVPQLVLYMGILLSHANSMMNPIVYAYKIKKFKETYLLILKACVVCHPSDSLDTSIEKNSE
Method in brief: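 HeLa-hA3 membranes labelled with 30 nM [3H]NECA. Non-specific binding was defined with (R)-PIA. Incubation was 180 min at 25 °C, then filtration and scintillation counting. Ki values are means of two independent experiments with duplicate points.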

[8] = Solubility in water; format: physicochemical
Method in brief: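 Compound stock at 1 mg/ml in DMSO, added in small portions (typically 14 additions) to 50 mM Tris/HCl pH 7.4 at room temperature, keeping final DMSO below 5%. Precipitation was detected as light-scattering absorbance at 600–820 nm. The solubility limit was taken from a bilinear fit of absorbance versus DMSO added. Mean ± SEM of two assays.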

[9] = target: Adenosine receptor A2a (Rattus norvegicus, UniProt P30543); test: Antagonist activity at adenosine A2A receptor in Wistar-Kyoto rat aorta assessed as inhibition of phenylephrine-induced contraction treated 30 mins before phenylephrine challenge measured after 60 mins
[10] = target: T6, Adenosine receptor A2b (Rattus norvegicus, UniProt P29276); test: Antagonist activity at adenosine A2B receptor in Wistar-Kyoto rat colon assessed as inhibition of NECA-induced relaxation after 30 mins; settings: read-out: pA2 (converted)
T6 sequence (P29276 whole entry): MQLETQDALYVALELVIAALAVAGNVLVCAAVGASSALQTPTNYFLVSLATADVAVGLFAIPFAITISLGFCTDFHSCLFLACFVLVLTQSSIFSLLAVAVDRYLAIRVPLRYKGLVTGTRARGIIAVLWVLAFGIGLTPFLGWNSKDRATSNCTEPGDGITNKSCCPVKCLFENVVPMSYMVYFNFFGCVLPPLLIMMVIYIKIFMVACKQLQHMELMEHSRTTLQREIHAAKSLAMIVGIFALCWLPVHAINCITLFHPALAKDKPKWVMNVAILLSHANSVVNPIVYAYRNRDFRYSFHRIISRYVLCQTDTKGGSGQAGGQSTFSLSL

T2 sequence (P29274 whole entry): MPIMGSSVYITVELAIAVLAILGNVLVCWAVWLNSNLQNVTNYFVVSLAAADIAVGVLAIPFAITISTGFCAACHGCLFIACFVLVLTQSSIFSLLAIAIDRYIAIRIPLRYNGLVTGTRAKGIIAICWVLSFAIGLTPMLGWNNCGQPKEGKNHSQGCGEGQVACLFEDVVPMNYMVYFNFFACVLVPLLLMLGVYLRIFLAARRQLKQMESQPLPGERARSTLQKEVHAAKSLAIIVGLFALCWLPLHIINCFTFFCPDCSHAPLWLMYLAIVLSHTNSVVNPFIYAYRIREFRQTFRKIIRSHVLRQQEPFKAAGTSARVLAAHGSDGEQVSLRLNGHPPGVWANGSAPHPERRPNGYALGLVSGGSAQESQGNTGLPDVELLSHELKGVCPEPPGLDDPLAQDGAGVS
Sequence of Adenosine receptor A2a (Rattus norvegicus, UniProt P30543) (P30543 whole entry): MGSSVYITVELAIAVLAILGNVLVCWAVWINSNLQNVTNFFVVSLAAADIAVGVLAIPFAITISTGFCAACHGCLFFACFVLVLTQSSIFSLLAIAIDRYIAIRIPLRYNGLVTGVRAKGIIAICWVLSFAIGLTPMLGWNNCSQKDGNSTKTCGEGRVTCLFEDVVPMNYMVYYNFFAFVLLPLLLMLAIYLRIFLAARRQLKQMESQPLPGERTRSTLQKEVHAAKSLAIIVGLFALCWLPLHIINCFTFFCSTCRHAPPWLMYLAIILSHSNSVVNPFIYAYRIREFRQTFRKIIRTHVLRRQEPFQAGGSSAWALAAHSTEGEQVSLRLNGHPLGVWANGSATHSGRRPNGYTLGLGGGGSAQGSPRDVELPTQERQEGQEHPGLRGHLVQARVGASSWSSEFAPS

Structure (SMILES)	Ki [1] [nM]	Ki [2] [nM]	Ratio Ki [3]	inhibition [4] [%]	inhibition [5] [%]	Ki [6] [nM]	Ki [7] [nM]	solubility [8] [µg/mL]	Kb [9] [nM]	Kb [10] [nM]
Cn1c(=O)c2[nH]c(-c3ccc(COC(=O)Nc4ccccn4)cc3)cc2n(C)c1=O	81.3	490	6							
CCCn1c(=O)c2[nH]c(-c3ccc(COC(=O)Nc4cc[nH]n4)cc3)cc2n(CCC)c1=O	5.9	10	1.7							
CCCn1c(=O)c2[nH]c(-c3ccc(COC(=O)N4CCN(c5ccccc5)CC4)cc3)cc2n(CCC)c1=O		447		46						
CCCn1c(=O)c2[nH]c(-c3ccc(COC(=O)Nc4cccs4)cc3)cc2n(CCC)c1=O	602	2240	3.7							
CCCn1c(=O)c2[nH]c(-c3ccc(COC(=O)N4CCN(c5cccc(Cl)c5)CC4)cc3)cc2n(CCC)c1=O	24	28.2	1.2							
Cn1c(=O)c2[nH]c(-c3ccc(COC(=O)Nc4ccco4)cc3)cc2n(C)c1=O	3.2	18.2	5.6							
Cn1c(=O)c2[nH]c(-c3ccc(COC(=O)Nc4ccsc4)cc3)cc2n(C)c1=O	0.8	10.5	12.6			10	363	21.5 (≈ 52.4 µM)	28.2	2.19
CCCn1c(=O)c2[nH]c(-c3ccc(COC(=O)N4CCN(c5ccc(F)cc5)CC4)cc3)cc2n(CCC)c1=O	42.7	50.1	1.2							
CCCn1c(=O)c2[nH]c(-c3ccc(COC(=O)Nc4ccon4)cc3)cc2n(CCC)c1=O	1.7	21.9	12.9							
CCCn1c(=O)c2[nH]c(-c3ccc(COC(=O)Nc4ccsc4)cc3)cc2n(CCC)c1=O	501	3310	6.6							

Now from value to compound, other results behind:

Ki [1] [nM]	Ki [2] [nM]	Ratio Ki [3]	inhibition [4] [%]	inhibition [5] [%]	Ki [6] [nM]	Ki [7] [nM]	Structure (SMILES)	solubility [8] [µg/mL]	Kb [9] [nM]	Kb [10] [nM]
2.1	43.7	20.4					Cn1c(=O)c2[nH]c(-c3ccc(COC(=O)N4CCc5ccccc5C4)cc3)cc2n(C)c1=O			
7.8	35.5	4.6					CCCn1c(=O)c2[nH]c(-c3ccc(COC(=O)Nc4cnccn4)cc3)cc2n(CCC)c1=O			
13.8				15			CCCn1c(=O)c2[nH]c(-c3ccc(COC(=O)Nc4ccccc4)cc3)cc2n(C)c1=O			
1	15.1	15.1					Cn1c(=O)c2[nH]c(-c3ccc(COC(=O)Nc4cccs4)cc3)cc2n(C)c1=O			
2.8	34.7	12.6			2.2	275	Cn1c(=O)c2[nH]c(-c3ccc(COC(=O)Nc4ccccc4)cc3)cc2n(C)c1=O			
7.1	28.8	4.1			20.4	331	CCCn1c(=O)c2[nH]c(-c3ccc(COC(=O)Nc4ccccc4)cc3)cc2n(CCC)c1=O	27 (≈ 58.6 µM)		
2	118	59			0.4	71	CCCn1c(=O)c2[nH]c(-c3ccc(COC(=O)Nc4ccc(F)cc4)cc3)cc2n(CCC)c1=O			
9.5	72.4	7.6			17.8	871	Cn1c(=O)c2[nH]c(-c3ccc(COC(=O)Nc4ccc(F)cc4)cc3)cc2n(C)c1=O			
16.2	1000	61.6					Cn1c(=O)c2[nH]c(-c3ccc(COC(=O)NCc4ccccc4)cc3)cc2n(C)c1=O			
11.5	132	11.5					Cn1c(=O)c2[nH]c(-c3ccc(COC(=O)N4CCN(c5ccccc5)CC4)cc3)cc2n(C)c1=O			
